B2AR ag = agonists of human beta-2 adrenergic receptor inducing internalization. Am2.2-beta2AR cells, FAP receptor internalization, flow cytometry. response, % (no concentration beside the values). 340,000 tested, 0.43% active;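 active means response above a set limit, near 3 SD of response in nonfluorescent compounds, cut at about 42% in these data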
Target sequence (P07550 whole entry, looked up): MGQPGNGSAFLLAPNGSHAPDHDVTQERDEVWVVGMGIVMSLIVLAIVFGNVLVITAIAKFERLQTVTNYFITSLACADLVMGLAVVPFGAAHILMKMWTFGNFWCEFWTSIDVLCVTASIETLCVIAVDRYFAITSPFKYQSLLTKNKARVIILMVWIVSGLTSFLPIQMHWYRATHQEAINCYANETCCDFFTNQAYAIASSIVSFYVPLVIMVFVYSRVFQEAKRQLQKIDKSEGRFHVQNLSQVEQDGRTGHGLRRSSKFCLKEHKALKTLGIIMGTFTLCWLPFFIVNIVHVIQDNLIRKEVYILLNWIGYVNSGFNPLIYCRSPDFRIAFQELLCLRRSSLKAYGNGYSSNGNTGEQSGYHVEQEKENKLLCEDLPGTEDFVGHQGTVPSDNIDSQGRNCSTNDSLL
HTR2A ag = activates the mouse 5-HT2A serotonin receptor; P35363; CHO-K1 mHTR2A beta-arrestin complementation, luminescence; percent of 30 µM serotonin response; activation, % at 7.6 µM; 360,000 tested, 0.66% active;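 active means activation above a run cutoff, the mean activation of all tested compounds plus 3 SD, cut at about 14% in these data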;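 further: 0% = plate median of compound wells and 100% = 30 µM serotonin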
TAAR1 antag = antagonists of human TAAR1 | 360,000 tested, 1.5% active | inhibition, % at 3 µM | CHO RD-HGA16 TAAR1, Fluo-8 calcium fluorescence, antagonist;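 active means inhibition above a per-plate cutoff, the mean inhibition of test compounds on that plate plus 3 SD, cut at about 49% in these data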;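 further: 0% = DMSO plus EC80 beta-PEA response and 100% = DMSO alone without agonist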
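Test system: CHO RD-HGA16 cells bearing hTAAR1 | Reagent: β-PEA, EC80 | Compound dosing: 3 µM, single point | Schedule: Dye loading 75 min at 37 °C, then 30 min room temperature | Signal: Calcium fluorescence with Fluo-8 | Evaluation: Percent inhibition of PEA-evoked calcium signal, max/basal emission ratio | Control set: DMSO-only wells and EC80 β-PEA-stimulated wells | Repeats: Singlicate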
MC4R antagonist = blocks human MC4R cAMP signaling | inhibition, % at 6.5 µM | 360,000 tested, 0.48% active | MC4R-expressing cells, MTII-stimulated cAMP, LANCE TR-FRET | AID 540295;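 active means inhibition above its plate's cutoff, the mean of tested wells on that plate plus 3 SD, cut at about 29% in these data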;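 further: 0% = Melanotan II alone and 100% = Melanotan II plus saturating MCL0020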
Target sequence (P32245 whole entry, looked up): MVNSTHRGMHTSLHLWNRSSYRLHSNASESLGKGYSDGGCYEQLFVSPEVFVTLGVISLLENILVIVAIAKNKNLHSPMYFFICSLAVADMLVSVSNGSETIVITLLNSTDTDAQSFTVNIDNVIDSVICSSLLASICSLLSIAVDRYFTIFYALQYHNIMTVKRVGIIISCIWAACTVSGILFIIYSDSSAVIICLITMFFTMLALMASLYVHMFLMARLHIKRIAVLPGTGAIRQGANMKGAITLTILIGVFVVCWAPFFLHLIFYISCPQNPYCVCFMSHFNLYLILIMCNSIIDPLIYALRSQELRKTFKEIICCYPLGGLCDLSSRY
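Test system: U2OS cells stably expressing human melanocortin 4 receptor (MC4R); also added: Melanotan II challenge; compound: 6.5 µM single dose; timing: 30-min compound preincubation, 1-h Melanotan II challenge, 1-h detection, room temperature; signal: Eu-cAMP/anti-cAMP TR-FRET, emission 671 nm; repeats: one well per compound, no replicates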
MC4R ag barr = activates human MC4R beta-arrestin recruitment; 360,000 tested, 0.98% active; activation, % at 8.9 µM; P32245; U2OS MC4R beta-arrestin complementation, luminescence; percent of melanotan II response, DMSO zero;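 active means activation above a per-plate cutoff, the mean activation of sample wells on that plate plus 3 SD, cut at about 8% in these data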
TAAR1 agonist = agonists of human TAAR1; CHO RD-HGA16 TAAR1, Fluo-8 calcium fluorescence; vehicle wells 0%, saturating PEA agonist 100%; activation, % at 3 µM; 360,000 tested, 0.99% active; AID 624467;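 active means activation above the mean activation of all test compounds in the run plus 3 SD, cut at about 38% in these data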
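Test system: RD-HGA16 (CHO) cells co-expressing Gα16 and hTAAR1; dosing: one-point dosing at 3 µM (nominal); timing: 17-24 h seeding, 75 min 37 °C dye, 30 min RT; signal: kinetic Fluo-8 calcium fluorescence; read-out basis: % activation relative to PEA EC100 response; controls: DMSO and PEA EC100; replicates: n 1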
TAAR1 ag confirm = confirmation of human TAAR1 agonists. shares compounds with TAAR1 agonist. CHO RD-HGA16 TAAR1, Fluo-8 calcium fluorescence; scaled: DMSO 0%, maximal phenethylamine 100%. activation, % at 3 µM. 2,400 tested, 82% active. AID 651783;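 active means activation above a cutoff set at the run's mean compound activation plus 3 SD, cut at about 39% in these data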
Ga16 nonsel ag = counter-screen for TAAR1 agonists: nonselective agonists in parental cells. 2,400 tested, 50% active. shares compounds with TAAR1 agonist. activation, % at 3 µM. CHO-Ga16 parental, Fluo-8 calcium fluorescence; normalized to maximal ATP response, DMSO zero;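 active means activation above the run cutoff, the mean activation over all tested wells plus 3 SD, cut at about 12% in these data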;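 further: 0% = DMSO wells and 100% = maximal ATP response on the peak over basal ratio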
TAAR1 desens = counter-screen for human TAAR1 agonists: agonists that desensitize TAAR1. AID 651951. CHO RD-HGA16 hTAAR1, Fluo-8 calcium, beta-PEA response inhibition. shares compounds with TAAR1 agonist. inhibition, % at 3 µM. 2,400 tested, 46% active;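 active means inhibition above the run cutoff, the mean inhibition of all test compounds plus 3 SD, cut at about 49% in these data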;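 further: beta-PEA stimulus applied at its EC80; loss of beta-PEA calcium signal after compound pretreatment read as receptor desensitization; 0% = DMSO with beta-PEA at EC80 and 100% = DMSO alone without agonist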
Ga16 nonsel ant = counter-screen for TAAR1 agonists: nonselective Ga16 antagonists; shares compounds with TAAR1 agonist; CHO-Ga16 ATP-induced calcium, Fluo-8 fluorescence; inhibition, % at 3 µM; 2,400 tested, 39% active; AID 651952;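 active means inhibition above the plate's mean compound inhibition plus 3 SD, computed per plate, cut at about 22% in these data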;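 further: 0% = EC80 ATP with DMSO and 100% = DMSO wells without ATP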
An asterisk follows results filed as active; / = no result given. A selection: hits, their analogues and other compounds. The true share with any hit is near 4.3%.

SMILES | B2AR ag | HTR2A ag | TAAR1 antag | MC4R antagonist | MC4R ag barr | TAAR1 agonist | TAAR1 ag confirm | Ga16 nonsel ag | TAAR1 desens | Ga16 nonsel ant
CCCCCOC(=O)CSc1n[nH]c(=O)[nH]c1=O | 10 | 1 | 9 | 13 | -1 | 5 | / | / | / | /
COc1ccc(Br)cc1CN1CCCC(C(=O)N2CCCCC2)C1 (configuration not stated) | -7 | 0 | 12 | -1 | -1 | 4 | / | / | / | /
O=C(c1ccccc1Oc1ccc([N+](=O)[O-])cc1)N1CCOCC1 | -1 | 7 | -4 | -3 | -2 | 2 | / | / | / | /
COc1ccc(C2=NOC(Cn3nc(-c4ccccc4)cc3C(=O)NCc3ccccc3OC)C2)cc1 (configuration not stated) | -1 | -3 | 34 | 6 | -1 | 7 | / | / | / | /
O=C(NCCc1ccccc1Cl)[C@@H]1CCCN1C(=O)[C@H](Cc1cccnc1)NC(=O)N1CCOCC1 | / | / | 11 | / | / | 49* | 77* | 0 | 46 | 5
CSc1ccc(CN2CCC(CO)(Cc3ccc(Cl)cc3)CC2)cc1 | 40 | 8 | 10 | 7 | 0 | 31 | / | / | / | /
COc1ccc(C2c3c(-c4ccccc4O)n[nH]c3C(=O)N2CCc2ccc(OC)c(OC)c2)cc1 (configuration not stated) | 3 | 3 | 22 | 6 | 0 | 14 | / | / | / | /
N#Cc1c(NC(=O)C2CC=CCC2C(=O)O)sc2c1CCCCCC2 (configuration not stated) | 0 | 1 | -23 | 3 | 0 | 4 | / | / | / | /
NC(Cc1ccccc1)c1csc(Nc2nccc(C(F)(F)F)n2)n1 (configuration not stated) | / | 8 | 20 | -1 | 2 | 67* | 86* | 55* | 43 | 48*
COC(=O)CCCCCCCCC(=O)Nc1nc2ccccc2s1 | 2 | 3 | 2 | 2 | 1 | 50* | 76* | 37* | 18 | 5
Cc1cc(C)c(C#N)c(SCC(=O)c2cc(C)n(CCc3ccccc3)c2C)n1 | 3 | 0 | 52* | -7 | -1 | 91* | 93* | 2 | 100* | 17
CC(C)C[C@@H](CN)NC(=O)c1nc[nH]c1C(=O)N[C@@H](CC(=O)O)C(=O)CNC[C@H](C)NC(=O)c1nc[nH]c1C(=O)N[C@@H](CC(=O)O)C(=O)O | -12 | 9 | 6 | 3 | 1 | 0 | / | / | / | /
COc1cccc(NC(=O)Nc2nc(SC)ns2)c1 | -89 | 4 | 11 | -6 | 2 | 13 | / | / | / | /
Nc1nc(N)c(C=Nc2ccc(Br)cc2)c(Nc2ccc(Br)cc2)n1 | 26 | -4 | -17 | -2 | 1 | 80* | 43* | 19* | 16 | 12
Cn1c(NC(=O)c2ccc(F)c(F)c2)cc(=O)n(C)c1=O | -3 | -2 | 2 | 12 | 0 | 0 | / | / | / | /
COC(=O)c1cc(-c2ccccc2)n(CCN)c1C | -4 | -6 | 29 | -5 | -1 | 46* | 51* | 0 | 26 | -1
CC(C(=O)NCc1ccccc1Cl)N1C(=O)c2ccccc2C1=O (configuration not stated) | 3 | -5 | 0 | 3 | 0 | 1 | / | / | / | /
Cc1ccc(C(=O)NCC(=O)OCCCOC(=O)CNC(=O)c2ccc(C)cc2)cc1 | -7 | 3 | -11 | 3 | -4 | 1 | / | / | / | /
Cc1cccc(S(=O)(=O)NCCc2cn3ccccc3n2)c1 | 7 | 2 | 3 | -1 | 1 | 0 | / | / | / | /
COC(=O)N/N=C\c1ccc(OC/C=C/c2ccccc2)cc1 | 3 | -1 | 5 | 9 | -1 | 6 | / | / | / | /
NC(COCc1ccccc1)c1csc(NC(=O)Nc2cccc(Cl)c2)n1 (configuration not stated) | / | -4 | 43 | 2 | 5 | 58* | 51* | 22* | 47 | 41*
CCC(=O)N(CCO)Cc1cc2ccc(C)c(C)c2[nH]c1=O | -7 | -3 | -14 | 2 | -1 | 5 | / | / | / | /
O=C(Nc1ccc(F)cc1)Nc1cccnc1 | 5 | -6 | -4 | -5 | -1 | 64* | 81* | 6 | 48 | 5
Cc1cc(C(=O)CN2C(=O)C(=O)N(C3CCCC3)C2=O)c(C)n1CCc1ccc(F)cc1 | -4 | -6 | 13 | -1 | -4 | 72* | 82* | 2 | 54* | 15
COC(=O)C1=C(C)N(C)C(=NCc2ccccc2)NC1c1ccc(F)cc1 (configuration not stated) | / | / | 7 | / | / | 3 | / | / | / | /
SMILES | B2AR ag | HTR2A ag | TAAR1 antag | MC4R antagonist | MC4R ag barr | TAAR1 agonist | TAAR1 ag confirm | Ga16 nonsel ag | TAAR1 desens | Ga16 nonsel ant
COC(=O)C1=NN(C(=O)c2cccc(Br)c2)C(O)(c2ccc(Cl)cc2)C1 (configuration not stated) | -52 | -1 | 71* | -4 | -5 | 93* | 95* | 67* | 76* | 62*
CCN1C(=O)N[C@@H](c2cccc(C(F)(F)F)c2)[C@@H](C(=O)OC)[C@H]1C | -6 | -5 | 10 | 4 | -2 | 2 | / | / | / | /
O=C(Nc1ccc2oc(-c3ccccc3)nc2c1)c1ccc2c(c1)OCCO2 | 11 | 0 | 33 | 7 | 3 | 17 | / | / | / | /
O=C(/C=C/C(=O)N1CCc2ccccc2C1)N1CCc2ccccc2C1 | -3 | 12 | 47 | -1 | -1 | 82* | 87* | 3 | 58* | 8
Cc1cc(N/N=C/c2ccccc2)nc(NCc2ccccc2)n1 | 8 | -10 | 28 | 8 | -1 | 51* | 63* | 17* | 39 | 18
CCCCc1ccc(N/C(N)=N/c2nc(C)cc(C)n2)cc1 | 1 | -4 | 107* | 7 | 4 | 161* | 131* | 90* | 107* | 96*
COc1ccc(OCCCN2CCC(C(O)(c3ccccc3)c3ccccc3)CC2)cc1 | / | / | 10 | / | / | 38* | 43* | 20* | 25 | 22*
Cc1cc(Nc2ccccc2)nn1C(=O)c1ccccc1 | 0 | -7 | 12 | 2 | -1 | -2 | / | / | / | /
O=C(O)C1NCCc2ccccc21 (configuration not stated) | -3 | -7 | 38 | 4 | 1 | 72* | 67* | 0 | 24 | 2
C=CCN1[C@@H](C)[C@H](c2ccccc2)Oc2cccc(N3CCCC3)c2S1(=O)=O | / | / | -37 | / | / | 1 | / | / | / | /
